Laboratory results: ChEMBL document CHEMBL2203171, “The use of small molecule probes to study spatially separated stimulus-induced signaling pathways” (Bioorg Med Chem Lett, 2012)
Activity calls are given as the source filed them. No cut-off for these calls is given here.

Experiments:
[1] = molecular target: Toll-like receptor 4 (Homo sapiens) (UniProt O00206); experiment: Inhibition of MyD88 recruitment to TLR4 cytoplasmic domain expressed in CHO cells at 25 to 50 uM incubated for 30 mins prior to CCf2/AM loading measured after 1 hr by beta-lactamase complementation assay; format: cell-based
Summary of the method: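 CHO cells co-expressing TLR4- and MyD88-β-lactamase fragment fusions, or empty-vector controls, were plated for 24 h and then treated 30 min with compound at 25 or 50 μM. Cells were loaded with 1 μM CCF2/AM for 1 h at room temperature and imaged by fluorescence microscopy (405 nm excitation, 435 nm long-pass emission). Read-out: percent of blue (β-lactamase-positive) cells.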

[2] = molecular target: T1, Interleukin-1 receptor type 1 (Mus musculus) (UniProt P13504); experiment: Inhibition of MyD88 recruitment to IL-1R in C57BL/6 mouse BMDM cells assessed as inhibition of IL-1-induced IkappaBalpha degradation up to 90 mins by Western blot analysis; format: cell-based
T1 sequence (whole entry): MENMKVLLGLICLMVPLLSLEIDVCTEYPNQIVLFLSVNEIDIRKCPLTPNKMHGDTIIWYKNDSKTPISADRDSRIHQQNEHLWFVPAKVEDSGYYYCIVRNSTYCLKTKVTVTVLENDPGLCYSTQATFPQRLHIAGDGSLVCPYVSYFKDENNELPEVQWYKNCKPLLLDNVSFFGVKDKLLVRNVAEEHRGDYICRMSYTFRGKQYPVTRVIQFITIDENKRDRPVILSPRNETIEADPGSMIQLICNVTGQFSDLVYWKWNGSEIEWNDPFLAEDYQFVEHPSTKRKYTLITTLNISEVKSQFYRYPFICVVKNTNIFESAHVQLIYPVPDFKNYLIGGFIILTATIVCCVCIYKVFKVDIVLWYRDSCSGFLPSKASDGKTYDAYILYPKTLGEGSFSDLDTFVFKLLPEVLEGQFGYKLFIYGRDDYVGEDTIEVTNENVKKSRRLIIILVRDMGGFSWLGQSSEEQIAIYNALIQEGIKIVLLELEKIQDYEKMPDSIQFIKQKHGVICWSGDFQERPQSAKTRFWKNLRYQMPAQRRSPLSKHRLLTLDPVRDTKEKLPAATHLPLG
Summary of the method: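 Bone marrow macrophages from C57BL/6 mice, grown in 70% growth medium (DMEM, 10% FBS) plus 30% L929-conditioned medium and given fresh medium 12-14 h before stimulation. Stimuli: IL-1 40 ng/ml, HKSA ~10^8 cfu/ml, pI:pC 50 μg/ml or CpG 10 μg/ml, ± compound at 10 μM (final) added from a 200x DMSO stock. IκBα and p38 profiled by immunoblot. Three independent experiments, quantitated and normalized.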

[3] = molecular target: T2, Inhibitor of nuclear factor kappa-B kinase subunit beta (Mus musculus) (UniProt O88351); experiment: Inhibition of IKKbeta in C57BL/6 mouse BMDM cells assessed as inhibition of LPS-induced IkappaBalpha phosphorylation at 25 uM after 5 mins by Western blot analysis; format: cell-based
T2 sequence (whole entry): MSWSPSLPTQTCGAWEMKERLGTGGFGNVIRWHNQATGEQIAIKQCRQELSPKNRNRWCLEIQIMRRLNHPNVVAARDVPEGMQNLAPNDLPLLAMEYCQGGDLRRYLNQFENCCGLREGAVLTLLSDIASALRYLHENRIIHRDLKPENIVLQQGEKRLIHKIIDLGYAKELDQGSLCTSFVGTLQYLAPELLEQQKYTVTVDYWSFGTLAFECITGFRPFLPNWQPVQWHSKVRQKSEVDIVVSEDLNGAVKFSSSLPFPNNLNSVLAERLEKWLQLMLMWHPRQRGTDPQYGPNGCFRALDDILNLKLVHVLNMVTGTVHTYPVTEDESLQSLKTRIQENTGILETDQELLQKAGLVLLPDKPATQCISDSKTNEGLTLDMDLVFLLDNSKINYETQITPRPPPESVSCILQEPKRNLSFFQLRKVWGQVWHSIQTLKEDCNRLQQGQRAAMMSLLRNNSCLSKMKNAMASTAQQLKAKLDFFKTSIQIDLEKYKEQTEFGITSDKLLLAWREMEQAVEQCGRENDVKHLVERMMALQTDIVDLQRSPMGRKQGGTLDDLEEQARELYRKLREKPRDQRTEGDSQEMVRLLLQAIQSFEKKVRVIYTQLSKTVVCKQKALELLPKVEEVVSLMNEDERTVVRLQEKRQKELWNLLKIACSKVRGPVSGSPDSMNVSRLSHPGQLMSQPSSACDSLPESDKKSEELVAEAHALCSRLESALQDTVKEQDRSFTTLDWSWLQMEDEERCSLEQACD
Summary of the method: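 C57BL/6 marrow-derived macrophages were cultured in 70% growth medium/30% L929-conditioned medium and refreshed 12-14 h before stimulation. Stimuli were TNF 40 ng/ml or LPS 100 ng/ml, ± compound at 25 μM from a 200x DMSO stock. Western blots tracked IKK, p38, IκBα and phospho-RelA. Results from three independent experiments were quantitated and normalized.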

[4] = molecular target: T2, Inhibitor of nuclear factor kappa-B kinase subunit beta (Mus musculus); experiment: Inhibition of IKKbeta in C57BL/6 mouse BMDM cells assessed as inhibition of TNFalpha-induced IkappaBalpha phosphorylation at 25 uM by Western blot analysis

Toll-like receptor 4 (Homo sapiens), sequence (O00206 whole entry, the tested form may be a part): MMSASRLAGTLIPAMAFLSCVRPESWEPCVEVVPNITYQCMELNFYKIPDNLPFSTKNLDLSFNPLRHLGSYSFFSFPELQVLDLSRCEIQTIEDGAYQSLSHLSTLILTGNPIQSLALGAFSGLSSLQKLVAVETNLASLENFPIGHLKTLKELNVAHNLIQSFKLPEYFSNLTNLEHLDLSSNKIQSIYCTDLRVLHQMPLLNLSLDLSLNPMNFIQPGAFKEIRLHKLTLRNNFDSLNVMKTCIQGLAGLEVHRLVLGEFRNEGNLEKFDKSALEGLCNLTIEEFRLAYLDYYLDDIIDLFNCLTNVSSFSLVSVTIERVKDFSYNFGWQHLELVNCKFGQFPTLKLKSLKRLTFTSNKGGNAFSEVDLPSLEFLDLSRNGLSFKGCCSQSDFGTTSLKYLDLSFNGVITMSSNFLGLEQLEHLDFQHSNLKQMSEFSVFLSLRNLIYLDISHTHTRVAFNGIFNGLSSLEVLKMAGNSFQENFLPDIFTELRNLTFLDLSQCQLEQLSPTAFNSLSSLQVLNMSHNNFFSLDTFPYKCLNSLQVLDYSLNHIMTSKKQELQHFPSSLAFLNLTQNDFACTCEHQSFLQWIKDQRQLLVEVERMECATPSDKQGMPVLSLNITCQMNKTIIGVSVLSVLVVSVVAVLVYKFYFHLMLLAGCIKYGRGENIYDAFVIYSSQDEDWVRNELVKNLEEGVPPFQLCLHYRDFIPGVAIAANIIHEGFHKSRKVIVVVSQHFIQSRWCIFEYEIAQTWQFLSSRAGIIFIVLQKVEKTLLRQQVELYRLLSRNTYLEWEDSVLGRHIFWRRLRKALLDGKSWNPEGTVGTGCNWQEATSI

## O=C(CCCCCN1C(=O)C=CC1=O)Oc1ccc2cc(C(C(=O)NCc3ccccc3)N(C(=O)Cc3ccc4c(c3)OCO4)C3CC3)ccc2c1 (centres undefined)
[1]
  inhibition: inactive
[2]
  inhibition: Active
[3]
  inhibition: Active
[4]
  inhibition: inactive
